In ChEMBL document CHEMBL1154512, “PA-824 kills nonreplicating Mycobacterium tuberculosis by intracellular NO release” (2008):
Active and inactive are the calls of the source. The rule behind the calls is not given here.

Columns and labels:
[1] = tested on: Mycobacterium tuberculosis; test: Induction of nitrous acid production in NRP2 phase Mycobacterium bovis BCG assessed as ratio of Vmax to Km under hypoxic non replicating condition; assay type: functional, variant bovis BCG
In short: (§1)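 NO release measured inside BCG cells preloaded with the NO-specific fluorescent probe DAF-FM diacetate and then treated with compound. Fluorescence (RFU) followed over time. Rate expressed as apparent Vmax/Km, i.e. RFU per hour divided by an intracellularly measured Km (RFU hr–1 μM–1).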

[2] = tested on: Mycobacterium tuberculosis; test: Induction of nitrous acid production in NRP2 phase Mycobacterium bovis BCG under aerobic condition in presence of DAF-FM diacetate; assay type: functional, organism-based; conditions: variant bovis BCG; in short: as §1
[3] = tested on: Mycobacterium tuberculosis; test: Induction of nitrous acid production in NRP2 phase Mycobacterium bovis BCG at 1.85 uM to 100 uM after 2 days under hypoxic non replicating condition in presence of DAF-FM diacetate; assay type: functional, organism-based; conditions: variant bovis BCG
[4] = tested on: Mycobacterium tuberculosis; test: Induction of nitrous acid production in NRP2 phase Mycobacterium bovis BCG at 20 uM by fluorescence quenching measurement in presence of C-PTIO; assay type: functional, organism-based; conditions: variant bovis BCG
In short: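 BCG cells preloaded with DAF-FM diacetate were treated with 20 μM nitroimidazole in the presence of increasing concentrations of the NO scavenger C-PTIO. NO read as fluorescence. Three independent replicates, error as SD.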

In the case of O=[N+]([O-])c1cn2c(n1)NC[C@@H](OCc1ccc(OC(F)(F)F)cc1)C2, the Ratio [1] was 4.8.

With O=[N+]([O-])c1cn2c(n1)OC[C@@H](NCCCc1ccc(OC(F)(F)F)cc1)C2 the Ratio [1] was 60.1.

O=[N+]([O-])c1cn2c(n1)OC[C@@H](NCc1ccc(OC(F)(F)F)cc1)C2 was tested, and the Ratio [1] was 10.1.

CCCCc1ccc(CN[C@@H]2COc3nc([N+](=O)[O-])cn3C2)cc1 gave a Ratio [1] of 4.7.

O=[N+]([O-])c1cn2c(n1)OC[C@@H](NCc1ccc(OCc3ccc(OC(F)(F)F)cc3)cc1)C2 gave a Ratio [1] of 76.9.

Work on O=[N+]([O-])c1cn2c(n1)OC[C@@H](NCCc1ccc(OC(F)(F)F)cc1)C2 yielded a Ratio [1] of 28.7.

O=[N+]([O-])c1cn2c(n1)OC[C@@H](OCc1ccc(OC(F)(F)F)cc1)C2 [PRETOMANID] was tested, and the Activity [2] was “Active”, the Activity [3] was “Active” and the Ratio [1] was 12.5. The Activity [4] was “inactive”.

O=[N+]([O-])c1cn2c(n1)OC[C@@H](NCCCCc1ccc(OC(F)(F)F)cc1)C2 gave a Ratio [1] of 71.6.
